How the values were obtained:
[1] = tested on: triple-mutant polymorph (R361K/V362I/L363M); conditions: cited from earlier work
[2] = observed in other studies; cited from earlier work
[3] = Phase IIa monotherapy study: plasma pharmacokinetics; format: in vivo, HIV-1–positive, treatment-naive adults; conditions: for Accumulation ratio AUC0-τ, geometric mean (% CVb) / Accumulation ratio Cmax, geometric mean (% CVb) / Accumulation ratio Cτ, geometric mean (% CVb): steady state vs day 1; for Tmax / AUC(0-t): human
Outline: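 Oral doses were given once daily with food: part 1 for 10 days, part 2 for 7 days. Plasma drug was measured by LC-MS/MS (range 3.00–1000 ng/mL). Noncompartmental parameters were AUC0-24, Cmax and tmax on day 1, and AUC0-τ, Cmax and Cτ at steady state (day 8, 9 or 10 in part 1; day 7 in part 2). Accumulation ratios were steady state vs day 1, and dose proportionality used a power model. Participants vomiting within 1× tmax were excluded.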

SMILES: C=C(C)[C@@H]1CC[C@]2(NCCN3CCS(=O)(=O)CC3)CC[C@]3(C)[C@H](CC[C@@H]4[C@@]5(C)CC=C(C6=CC[C@@](CF)(C(=O)O)CC6)C(C)(C)[C@@H]5CC[C@]43C)[C@@H]12 [GSK’254]
- EC90 ([1]; read-out: 3× protein-binding adjusted 90% effective concentration (3× PBA EC90)): 150 nM
- EC50 ([1]; read-out: Half maximal effective concentration (EC50)): 3 nM
- 3× protein-binding adjusted 90% effective concentration (3× PBA EC90) ([1]; target trough concentration): 0.11 µg/mL
- Terminal phase half-life [2]: ~ 24 hours
- Accumulation ratio AUC0-τ, geometric mean (% CVb) ([3]; 10 mg once daily): 1.54 (24.5)
- Accumulation ratio Cmax, geometric mean (% CVb) ([3]; 10 mg once daily): 0.93 (171.7)
- Accumulation ratio Cτ, geometric mean (% CVb) ([3]; 10 mg once daily): 1.48 (22.2)
- Accumulation ratio AUC0-τ, geometric mean (% CVb) ([3]; 40 mg once daily): 2.29 (11.2)
- Accumulation ratio Cmax, geometric mean (% CVb) ([3]; 40 mg once daily): 2.03 (24.4)
- Accumulation ratio Cτ, geometric mean (% CVb) ([3]; 40 mg once daily): 2.30 (6.4)
- Accumulation ratio AUC0-τ, geometric mean (% CVb) ([3]; 80 mg once daily): 1.93 (18.6)
- Accumulation ratio Cmax, geometric mean (% CVb) ([3]; 80 mg once daily): 1.73 (17.6)
- Accumulation ratio Cτ, geometric mean (% CVb) ([3]; 80 mg once daily): 1.94 (20.8)
- Accumulation ratio Cmax, geometric mean (% CVb) ([3]; 140 mg once daily): 2.02 (37.5)
- Accumulation ratio Cτ, geometric mean (% CVb) ([3]; 140 mg once daily): 1.90 (16.0)
- Accumulation ratio AUC0-τ, geometric mean (% CVb) ([3]; 200 mg once daily): 2.25 (72.1)
- Accumulation ratio Cmax, geometric mean (% CVb) ([3]; 200 mg once daily): 1.98 (69.4)
- Accumulation ratio Cτ, geometric mean (% CVb) ([3]; 200 mg once daily): 1.98 (61.2)
- Dose proportionality of plasma PK ([3]; 10-200 mg): generally dose proportional to 140 mg but non-proportional between 140 and 200 mg
- Tmax ([3]; plasma, oral, Median tmax across all doses, steady state, 10-200 mg): 4.02 to 5.48 h
- AUC(0-t) ([3]; plasma, po, 10 mg): 700 ng·h/mL
- AUC(0-t) ([3]; plasma, po, 40 mg): 3250 ng·h/mL
- AUC(0-t) ([3]; plasma, po, 80 mg): 6120 ng·h/mL
- AUC(0-t) ([3]; plasma, po, 140 mg): 14000 ng·h/mL
- Tmax ([3]; plasma, po, 140 mg, tmax, median (range), repeat dose 140 mg once daily, day 7 (part 2), plasma, n = 6): 4.08 h
- AUC(0-t) ([3]; plasma, po, 200 mg): 12400 ng·h/mL
- Tmax ([3]; plasma, po, 200 mg, tmax, median (range), repeat dose 200 mg once daily, Day 8, 9, or 10 (part 1), plasma, n = 6): 5.48 h
- Dose proportionality power model estimated slope (90% CI) for Cτ ([3]; repeat administration, steady state): 1.14 (90% CI: 1.02–1.26)
- CL/F (apparent oral clearance), geometric mean (% CVb) ([3]; repeat dose 40 mg once daily, day 7 (part 2), n = 6): 5360 (26.8) mL/h
- CL/F (apparent oral clearance), geometric mean (% CVb) ([3]; repeat dose 80 mg once daily, day 7 (part 2), n = 6): 6765 (26.7) mL/h
- CL/F (apparent oral clearance), geometric mean (% CVb) ([3]; repeat dose 140 mg once daily, day 7 (part 2), n = 6): 4779 (27.9) mL/h
- CL/F (apparent oral clearance), geometric mean (% CVb) ([3]; repeat dose 200 mg once daily, Day 8, 9, or 10 (part 1), n = 6): 7159 (18.4) mL/h
- AUC0-τ, geometric mean (% CVb) ([3]; repeat dose 200 mg once daily, Day 8, 9, or 10 (part 1), plasma, n = 6): 27.90 (18.4) µg∗h/mL
- Mean trough concentration relative to target trough concentration ([3]; ≥40-mg groups (all dose groups except 10 mg)): > 110 ng/mL
